Peptide text beside a SMILES is read from it.
How the values were obtained:
[1] = Apparent permeability in RRCK cells at 8 uM at pH 7.4 incubated for 2 hrs by LC-MS/MS method; assay type: ADME, cell-based, Canis lupus familiaris, MDCKII-LE; settings: dog, MDCK
[2] = Apparent permeability in RRCK cells at 8 uM at pH 7.4 incubated for 2 hrs by LC-MS/MS method relative to CSA; assay type: ADME, cell-based, Canis lupus familiaris; settings: dog, mdckii-le, pH 7.4, 2 h
Summary of the method: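 RRCK monolayers (no active transporters); compound at 8 μM alongside cyclosporin A at 8 μM; medium 0.05% DMSO in HEPES buffer, pH 7.4, 37 °C; apparent permeability expressed in cm·s–1.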

[3] = Clearance in Wistar rat at 1 mg/kg, iv by LC-MS method; assay type: ADME, organism-based; set-up: dose 1 mg/kg, route intravenous; settings: in vivo
[4] = Permeability in human Caco2 cells at 10 uM by LC-MS method; assay type: ADME, cell-based; settings: caco-2, 10 µM
Summary of the method: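 Caco-2 monolayers; compound at 10 μM, cyclosporin A comparator at 30 μM; medium 0.05% DMSO in HEPES buffer, pH 7.4, 37 °C; apparent permeability in cm·s–1.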

[5] = Oral bioavailability in Wistar rat at 10 mg/kg measured over 8 hrs by LC-MS method; assay type: ADME, organism-based; settings: in vivo

## CC(C)C[C@@H]1NC(=O)[C@H](CC(C)C)NC(=O)[C@H](CC(C)C)NC(=O)[C@@H](CC(C)C)NC(=O)[C@H](CC(C)C)NC(=O)[C@H](CC(C)C)NC1=O
[1]
  Papp at 2 h, 8 µM: > 1 ×10⁻⁶ cm/s
[2]
  fold change (FC): 2
[3]
  clearance: 24.1 mL/min/kg
[4]
  permeability: permeable
[5]
  bioavailability: 9%

## CC(C)C[C@@H]1NC(=O)[C@H](CC(C)C)NC(=O)[C@H](CC(C)C)NC(=O)[C@H](CC(C)C)NC(=O)[C@H](CC(C)C)NC(=O)[C@H](CC(C)C)NC1=O
[1]
  Papp at 2 h, 8 µM: > 1 ×10⁻⁶ cm/s
[2]
  fold change (FC): 2
[3]
  clearance: 4.7 mL/min/kg
[4]
  permeability: permeable
[5]
  bioavailability: 17%

## CC(C)C[C@@H]1NC(=O)[C@H](CC(C)C)NC(=O)[C@H](CC(C)C)NC(=O)[C@H](CC(C)C)NC(=O)[C@H](CC(C)C)NC1=O (cyclo(LLLLL))
[1]
  Papp at 2 h, 8 µM: 1.7 ×10⁻⁶ cm/s
[4]
  permeability: permeable
[5]
  bioavailability: 4%

From ChEMBL document CHEMBL3351905, “Cyclic Penta- and Hexaleucine Peptides without N-Methylation Are Orally Absorbed” (ACS Med Chem Lett, 2014)
